Consider 17 compounds from ChEMBL document CHEMBL1134779, “Synthesis and characterization of the antitumor activities of analogues of meridine, a marine pyridoacridine alkaloid” (J Med Chem, 2001).

The subject of one assay is HCT-15. In words: In vitro inhibition of HCT-15 (human colon cancer) cell growth. The assay is classed as functional, cell-based. The procedure, abridged: (§1)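 Human cancer lines from ATCC, grown at 37 °C in sealed dishes in Eagle's MEM with 5% FCS. Cells were seeded at 40000 cells/mL and plated for 24 h before drug exposure. Six concentrations from 10^-5 to 10^-10 M were tested. Growth was read by MTT reduction to formazan at 570 nm (reference 630 nm), in sextuplicate. IC50 is the concentration giving 50% growth reduction versus control.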

For a further assay, the system named is MCF7. In words: In vitro inhibition of MCF-7 (human breast cancer) cell growth. The assay is classed as functional, cell-based. A digest of the protocol:
as §1

A further assay relates to SW1088 (human). Put plainly: In vitro inhibition of SW1088 (human astrocytoma) cell growth.
For a further assay, the system named is U-87 MG. In words: In vitro inhibition of U-87 MG (human glioblastoma) cell growth. In kind it is functional, cell-based, U-87MG ATCC. A digest of the protocol: as §1
The subject of a further assay is J82. In words: In vitro inhibition of J82 (human bladder cancer) cell growth. The assay is classed as functional, cell-based. The procedure, abridged: as §1
In another assay the test system is A-427. Put plainly: In vitro inhibition of A-427 (human lung cancer) cell growth. In kind it is functional, cell-based. The procedure, abridged:
as §1

Another assay deals with T47D. In words: In vitro inhibition of T-47D (human breast cancer) cell growth. The assay is classed as functional, cell-based. A digest of the protocol: as §1
Another assay deals with LoVo. Put plainly: In vitro inhibition of LoVo (human colon cancer) cell growth. The assay is classed as functional, cell-based. The procedure, abridged: as §1
In another assay the test system is U373 MG. Put plainly: In vitro inhibition of U-373 MG (human glioblastoma) cell growth. The assay is classed as functional, cell-based, U-373MG ATCC. A digest of the protocol: as §1
A short description of assay [1]: In vitro inhibition of T24 (human bladder cancer) cell growth. The assay is classed as functional, cell-based. As to conditions: T-24. A digest of the protocol:
as §1

For the next assay, the system named is A549. In words: In vitro inhibition of A549 (human lung cancer) cell growth. In kind it is functional, cell-based. The procedure, abridged: as §1
The next assay relates to PC-3. Put plainly: In vitro inhibition of PC-3 (human prostate cancer) cell growth. The assay is classed as functional, cell-based. The procedure, abridged:
as §1

Turning to `O=C1c2ncccc2C(=O)c2c(-c3ccccc3NC(=O)C(F)(F)F)ccnc21`, the IC50 (as a rule, the concentration that inhibits the measured activity by half) with HCT-15 was determined as 8 nM; with MCF7 it was 6 nM; in the assay with SW1088 (human), 60 nM; with U-87 MG, 0.9 nM; in the assay on J82, 60 nM; in the assay on A-427 it was 30 nM. In addition, the IC50 is 50 nM with T47D; 7 nM with LoVo; 5 nM in the assay with U373 MG; 200 nM in [1]; 6 nM in the assay with A549; 60 nM in the assay with PC-3.
Take `CN(C)c1ccnc2c1C(=O)c1c(-c3ccccc3NC(=O)C(F)(F)F)ccnc1C2=O`: the IC50 amounted to 200 nM in the assay on HCT-15; 100 nM in the assay on MCF7; 400 nM in the assay on SW1088 (human); 60 nM with U-87 MG; 2000 nM in the assay with J82; 70 nM in the assay on A-427. The IC50 in the assay on T47D stood at 700 nM; in the assay with LoVo, 100 nM; in the assay with U373 MG it was 300 nM; in [1] it was 300 nM; in the assay on A549, 60 nM; in the assay with PC-3, 600 nM.
Turning to `O=C1c2nccc(O)c2C(=O)c2c(-c3ccccc3[N+](=O)[O-])ccnc21`, the IC50 in the assay with HCT-15 came out at 3500 nM; in the assay on MCF7, 3900 nM; with SW1088 (human), 2900 nM; in the assay with U-87 MG, 800 nM; in the assay on J82 it was 5300 nM; with A-427 it was 1200 nM. For the same compound, the IC50 in the assay with T47D is 4500 nM; in the assay on LoVo, 2900 nM; in the assay with U373 MG it was 4000 nM; in assay [1] it was 2300 nM; in the assay with A549, 2300 nM; in the assay with PC-3, 7300 nM.
In the case of `O=C1c2nccc(-c3ccccc3NC(=O)C(F)(F)F)c2C(=O)c2c([N+](=O)[O-])ccnc21`, the IC50 in the assay on HCT-15 is 600 nM; in the assay on MCF7, 700 nM; with SW1088 (human), 6000 nM; in the assay on U-87 MG it was 4700 nM; with J82, 3900 nM; in the assay with A-427, 4500 nM. Besides, the IC50 came out at 4300 nM with T47D; 900 nM with LoVo; 900 nM in the assay with U373 MG; 5400 nM in [1]; 900 nM in the assay on A549; 600 nM in the assay with PC-3.
For `CN(C)c1ccnc2c1-c1nc3ccccc3c3ccnc(c13)C2=O`, the IC50 in the assay with HCT-15 was found to be 70 nM; with MCF7 it was 80 nM; with SW1088 (human) it was 100 nM; with U-87 MG, 50 nM; in the assay on J82, 1300 nM; in the assay on A-427 it was 60 nM. The IC50 with T47D came to 500 nM; in the assay with LoVo, 80 nM; in the assay with U373 MG it was 80 nM; in [1], 200 nM; in the assay on A549, 60 nM; in the assay with PC-3, 600 nM.
For the compound `O=C1c2nccc(Cl)c2-c2nc3ccccc3c3ccnc1c23`, the IC50 is 100 nM in the assay with HCT-15; 80 nM in the assay on MCF7; 4300 nM in the assay with SW1088 (human); 20 nM in the assay on U-87 MG; 90 nM in the assay with J82; 900 nM in the assay with A-427. The half-inhibitory concentration (IC50) in the assay on T47D turned out to be 2700 nM; in the assay on LoVo, 50 nM; with U373 MG, 100 nM; in assay [1], 90 nM; with A549 it was 7 nM; in the assay with PC-3, 500 nM.
With `O=C1c2nccc(Cl)c2C(=O)c2c(-c3ccccc3[N+](=O)[O-])ccnc21`, the IC50 stood at 2800 nM in the assay on HCT-15; 1800 nM in the assay on MCF7; 5400 nM in the assay with SW1088 (human); 2000 nM in the assay on U-87 MG; 500 nM in the assay on J82; 3500 nM in the assay on A-427. Further, the IC50 amounted to 800 nM in the assay on T47D; 3900 nM in the assay on LoVo; 4800 nM with U373 MG; 5500 nM in [1]; 900 nM in the assay on A549; 5000 nM in the assay on PC-3.
In the case of `O=C1c2nccc(O)c2-c2nc3ccccc3c3ccnc1c23` [MERIDINE], the IC50 was determined as 200 nM in the assay on HCT-15; 90 nM with MCF7; 2000 nM in the assay on SW1088 (human); 100 nM in the assay with U-87 MG; 8200 nM in the assay with J82; 200 nM in the assay on A-427. Further, the IC50 with T47D worked out at 70 nM; with LoVo, 70 nM; in the assay with U373 MG it was 100 nM; in [1] it was 50 nM; in the assay with A549, 80 nM; in the assay with PC-3, 500 nM.
As for `O=C1c2nccc(Cl)c2C(=O)c2c(-c3ccccc3NC(=O)C(F)(F)F)ccnc21`, the IC50 was 10 nM in the assay with HCT-15; 60 nM with MCF7; 3800 nM with SW1088 (human); 50 nM in the assay with U-87 MG; 3300 nM in the assay with J82; 600 nM in the assay on A-427. Moreover, the IC50 amounted to 2100 nM in the assay with T47D; 60 nM in the assay on LoVo; 90 nM in the assay on U373 MG; 200 nM in assay [1]; 70 nM in the assay on A549; 900 nM in the assay on PC-3.
For `Nc1ccnc2c1-c1nc3ccccc3c3ccnc(c13)C2=O`, the IC50 in the assay on HCT-15 was determined as 300 nM; in the assay on MCF7 it was 90 nM; in the assay on SW1088 (human), 80 nM; with U-87 MG, 70 nM; in the assay with J82 it was 700 nM; with A-427, 60 nM. Moreover, the IC50 with T47D came to 600 nM; with LoVo, 90 nM; in the assay on U373 MG, 100 nM; in [1], 70 nM; with A549, 80 nM; with PC-3 it was 500 nM.
In the case of `CCOC(=O)c1cnc2c(c1)-c1nc3ccccc3c3ccnc(c13)C2=O`, the IC50 with HCT-15 came to 200 nM; in the assay with MCF7, 700 nM; in the assay with SW1088 (human) it was 2800 nM; in the assay with U-87 MG, 70 nM; in the assay with J82 it was 5200 nM; in the assay with A-427, 800 nM. Moreover, the IC50 with T47D was determined as 2900 nM; in the assay with LoVo it was 700 nM; with U373 MG, 700 nM; in [1], 900 nM; in the assay on A549, 80 nM; in the assay on PC-3, 5700 nM.
Consider `Nc1ccnc2c1C(=O)c1c(-c3ccccc3[N+](=O)[O-])ccnc1C2=O`, for which the IC50 in the assay on HCT-15 turned out to be 500 nM; in the assay on MCF7 it was 3100 nM; with SW1088 (human) it was 4800 nM; with U-87 MG, 2700 nM; in the assay on J82, 3000 nM; in the assay with A-427, 5500 nM. Moreover, the IC50 with T47D was 5500 nM; in the assay on LoVo, 5700 nM; with U373 MG, 3100 nM; in assay [1] it was 3600 nM; in the assay with A549, 600 nM; in the assay with PC-3 it was 5100 nM.
For `O=C1c2nccc(Br)c2-c2nc3ccccc3c3ccnc1c23`, the IC50 is 3600 nM with HCT-15; 1100 nM in the assay with MCF7; 3000 nM in the assay with SW1088 (human); 700 nM in the assay on U-87 MG; 9000 nM with J82; 700 nM with A-427. In addition, the IC50 was found to be 4400 nM with T47D; 800 nM in the assay with LoVo; 900 nM in the assay with U373 MG; 700 nM in assay [1]; 3300 nM with A549; 4900 nM with PC-3.
Take `COc1ccnc2c1C(=O)c1c(-c3ccccc3NC(=O)C(F)(F)F)ccnc1C2=O`: the IC50 in the assay with HCT-15 was 2 nM; with MCF7, 0.3 nM; with SW1088 (human), 50 nM; with U-87 MG it was < 0.1 nM; in the assay with J82 it was 0.9 nM; with A-427, 50 nM. Also, the IC50 with T47D is 30 nM; with LoVo, 0.1 nM; in the assay on U373 MG, < 0.1 nM; in [1] it was 7 nM; with A549, < 0.1 nM; in the assay on PC-3 it was 50 nM.
For `CC(=O)Nc1ccnc2c1C(=O)c1c(-c3ccccc3NC(=O)C(F)(F)F)ccnc1C2=O`, the IC50 turned out to be 90 nM with HCT-15; 90 nM with MCF7; 90 nM in the assay on SW1088 (human); 60 nM in the assay with U-87 MG; 3500 nM with J82; 60 nM in the assay with A-427. The IC50 with T47D was 300 nM; with LoVo, 70 nM; with U373 MG, 90 nM; in assay [1], 400 nM; in the assay with A549 it was 70 nM; in the assay on PC-3, 2700 nM.
On to `O=C1c2nc(O)ccc2C(=O)c2c(-c3ccccc3NC(=O)C(F)(F)F)ccnc21`, for which the half-maximal inhibitory concentration (IC50) in the assay on HCT-15 turned out to be 60 nM; in the assay with MCF7, 30 nM; with SW1088 (human), 60 nM; in the assay on U-87 MG, 40 nM; in the assay on J82 it was 2100 nM; with A-427 it was 40 nM. Besides, the IC50 in the assay with T47D worked out at 200 nM; with LoVo it was 40 nM; in the assay on U373 MG, 40 nM; in [1], 50 nM; with A549, 50 nM; in the assay with PC-3, 900 nM.
Turning to `COc1ccnc2c1C(=O)c1c(-c3ccccc3[N+](=O)[O-])ccnc1C2=O`, the IC50 in the assay with HCT-15 was 90 nM; in the assay on MCF7, 50 nM; in the assay on SW1088 (human), 3900 nM; in the assay on U-87 MG, 9 nM; in the assay on J82 it was 400 nM; in the assay on A-427, 700 nM. For the same compound, the IC50 with T47D is 5100 nM; in the assay on LoVo, 50 nM; in the assay with U373 MG it was 30 nM; in assay [1], 20 nM; with A549 it was 20 nM; in the assay on PC-3, 3100 nM.
